Experiments:
Human alphaherpesvirus 1 [1] = assay: Inhibition of plaque formation in monolayers of HSV-1 KOS (TK+) Vero cells by 50%; assay type: functional, organism-based; conditions: Human alphaherpesvirus 1, Vero
Method in brief: (§1)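 Vero cells in DMEM with 5% FBS, seeded 1 day ahead, infected with ~100 PFU/well (KOS, TK+; KOSSB, TK−) for 1 h at 37 °C. Inoculum replaced with drug dilutions in duplicate: first 25, 10, 5, 1 µg/mL (KOS) or 50, 25, 10, 1 µg/mL (KOSSB), then 1:2 series. After 48 h at 37 °C, methanol fixation and Giemsa staining. EC50 from plaque counts versus no-drug controls.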

Human alphaherpesvirus 1 [2] = assay: Inhibition of plaque formation in monolayers of HSV-1 KOSSB(TK-) Vero cells by 50%; assay type: functional, organism-based; conditions: Human alphaherpesvirus 1, Vero; method in brief: as §1
Human alphaherpesvirus 3 = assay: Inhibition of viral cytopathic effect in infected human foreskin fibroblast cell in monolayers of VZV Ellen […] by 50%; assay type: functional, organism-based
Human alphaherpesvirus 2 = assay: Inhibition of viral cytopathic effect in infected human foreskin fibroblast cell monolayers of HSV-2 MS […] by 50%; assay type: functional, organism-based
Human alphaherpesvirus 1 [3] = assay: Inhibition of plaque formation in monolayers of HSV-1 E-377 (TK+) Vero cells by 50%; assay type: functional, organism-based; conditions: Human alphaherpesvirus 1, Vero
[4] = test system: Human betaherpesvirus 5 (HCMV); assay: Inhibition of viral cytopathic effect in infected human foreskin fibroblast cell in monolayers of HCMV AD-169 by 50%
Human alphaherpesvirus 1 [5] = assay: Inhibition of plaque formation in monolayers of HSV-1 KOS Vero cells by 50%; assay type: functional, organism-based; conditions: Human alphaherpesvirus 1, Vero; method in brief: as §1
Human alphaherpesvirus 1 [6] = assay: Inhibition of plaque formation in monolayers of HSV-1 E-377 Vero cells by 50%; assay type: functional, organism-based; conditions: Human alphaherpesvirus 1, Vero
[7] = test system: Human betaherpesvirus 5 (HCMV); assay: Inhibition of viral cytopathic effect in infected human foreskin fibroblast cell in monolayers of HCMV AD-169 by 50%; remark: listed apart in the source
Human alphaherpesvirus 1 [8] = assay: Inhibition of plaque formation in monolayers of HSV-1 KOS (TK+)Vero cells by 50%; assay type: functional, organism-based; conditions: Human alphaherpesvirus 1, Vero; method in brief: as §1
Human alphaherpesvirus 1 [9] = assay: Inhibition of plaque formation in monolayers of HSV-1 E-377(TK+) Vero cells by 50%; assay type: functional, organism-based; conditions: Human alphaherpesvirus 1, Vero

## N#CNC(CI)c1cn([C@H]2C[C@H](O)[C@@H](CO)O2)c(=O)[nH]c1=O (stereo partly drawn)
Human alphaherpesvirus 1 [1]
  EC50: 1.6 µM
Human alphaherpesvirus 1 [2]
  EC50: 15.3 µM
Human alphaherpesvirus 3
  EC50: 14.6 µM
Human alphaherpesvirus 2
  EC50: 77.8 µM
Human alphaherpesvirus 1 [3]
  EC50: 9.4 µM
[4]
  EC50: > 236 µM

## CCc1cn([C@H]2C[C@H](O)[C@@H](CO)O2)c(=O)[nH]c1=O [EDOXUDINE]
Human alphaherpesvirus 1 [2]
  EC50: > 780 µM
Human alphaherpesvirus 1 [5]
  EC50: 19.5 µM
Human alphaherpesvirus 3
  EC50: 32.7 µM
Human alphaherpesvirus 1 [6]
  EC50: 42.9 µM
[7]
  EC50: > 390 µM
Human alphaherpesvirus 2
  EC50: 58.5 µM

## O=c1[nH]c(=O)n([C@H]2C[C@H](O)[C@@H](CO)O2)cc1/C=C/Br [BRIVUDINE]
Human alphaherpesvirus 1 [2]
  EC50: > 150 µM
Human alphaherpesvirus 1 [5]
  EC50: 1.5 µM
Human alphaherpesvirus 3
  EC50: 0.003 µM
Human alphaherpesvirus 1 [6]
  EC50: 2.7 µM
[4]
  EC50: > 150 µM

## Nc1nc2c(ncn2COC(CO)CO)c(=O)[nH]1 [GANCICLOVIR]
[4]
  EC50: 0.23 µM

## [N-]=[N+]=NCC(O)c1cn([C@H]2C[C@H](O)[C@@H](CO)O2)c(=O)[nH]c1=O (stereo partly drawn)
Human alphaherpesvirus 1 [2]
  EC50: > 161 µM
Human alphaherpesvirus 1 [5]
  EC50: > 80 µM
Human alphaherpesvirus 3
  EC50: > 322 µM
Human alphaherpesvirus 1 [6]
  EC50: > 322 µM
Human alphaherpesvirus 2
  EC50: > 322 µM
[4]
  EC50: > 322 µM

## N#CNC(CBr)c1cn([C@H]2C[C@H](O)[C@@H](CO)O2)c(=O)[nH]c1=O (stereo partly drawn)
Human alphaherpesvirus 1 [8]
  EC50: 6.6 µM
Human alphaherpesvirus 1 [2]
  EC50: > 133 µM
Human alphaherpesvirus 3
  EC50: 20.7 µM
Human alphaherpesvirus 1 [9]
  EC50: 42.5 µM
Human alphaherpesvirus 2
  EC50: 87.7 µM
[4]
  EC50: > 266 µM

## N#CNC(CCl)c1cn([C@H]2C[C@H](O)[C@@H](CO)O2)c(=O)[nH]c1=O (stereo partly drawn)
Human alphaherpesvirus 1 [2]
  EC50: > 150 µM
Human alphaherpesvirus 1 [5]
  EC50: 37.5 µM
Human alphaherpesvirus 3
  EC50: 31.5 µM
Human alphaherpesvirus 1 [6]
  EC50: 210 µM
Human alphaherpesvirus 2
  EC50: 105 µM
[4]
  EC50: 274 µM

## Nc1nc2c(ncn2COCCO)c(=O)[nH]1 [ACYCLOVIR]
Human alphaherpesvirus 1 [2]
  EC50: 178 µM
Human alphaherpesvirus 1 [5]
  EC50: 2.2 µM
Human alphaherpesvirus 1 [6]
  EC50: 4.4 µM
Human alphaherpesvirus 2
  EC50: 6.2 µM

## COC(CN=[N+]=[N-])c1cn([C@H]2C[C@H](O)[C@@H](CO)O2)c(=O)[nH]c1=O (stereo partly drawn)
Human alphaherpesvirus 1 [2]
  EC50: > 150 µM
Human alphaherpesvirus 1 [5]
  EC50: > 75 µM
Human alphaherpesvirus 3
  EC50: > 300 µM
Human alphaherpesvirus 1 [6]
  EC50: > 300 µM
Human alphaherpesvirus 2
  EC50: > 300 µM
[4]
  EC50: > 300 µM

## N#CNC(CI)c1cn(C2O[C@H](CO)[C@@H](O)[C@@H]2O)c(=O)[nH]c1=O (stereo partly drawn)
Human alphaherpesvirus 1 [2]
  EC50: > 114 µM
Human alphaherpesvirus 1 [5]
  EC50: 22.8 µM
Human alphaherpesvirus 3
  EC50: 11.4 µM
Human alphaherpesvirus 1 [6]
  EC50: > 228 µM
Human alphaherpesvirus 2
  EC50: > 228 µM
[4]
  EC50: > 228 µM

## N#CNC(CBr)c1cn(C2O[C@H](CO)[C@@H](O)[C@@H]2O)c(=O)[nH]c1=O (stereo partly drawn)
Human alphaherpesvirus 1 [2]
  EC50: > 125 µM
Human alphaherpesvirus 1 [5]
  EC50: 62.5 µM
Human alphaherpesvirus 3
  EC50: 32 µM
Human alphaherpesvirus 1 [6]
  EC50: > 256 µM
Human alphaherpesvirus 2
  EC50: > 256 µM
[4]
  EC50: > 256 µM

Source: ChEMBL document CHEMBL1134633, “Synthesis and antiviral activity of novel 5-(1-cyanamido-2-haloethyl) and 5-(1-hydroxy(or methoxy)-2-azidoethyl) analogues of uracil nucleosides” (J Med Chem, 2001)
